Values after ≈ are worked out from the molar mass of the structure shown.
Columns and labels:
KB = experiment: Cytotoxicity against human KB cells after 4 hrs by MTT assay; format: functional; conditions: read-out: ED50 (the source's name)
In short: (§1)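 KB and HeLa cells from ATCC; growth inhibition read by MTT colorimetric method; ED50 in μg/mL.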

HeLa = experiment: Cytotoxicity against human HeLa cells after 4 hrs by MTT assay; format: functional; conditions: read-out: ED50 (the source's name); in short: as §1

How did the EC50 (KB) turn out when `COC(=O)C1=C[C@@]2(C)CC[C@@H]3[C@@H](C)C[C@H](OC(C)=O)[C@@]32[C@@H]1C` was run?
Its EC50 is over 10 µg/mL.

What about the EC50 (HeLa) of the same molecule?
The EC50 was over 10 µg/mL.

For `COC(=O)C1=C[C@@]2(C)CC[C@@H]3[C@@H](C)CC(=O)[C@@]32[C@@H]1C` [SUBERGORGIC ACID METHYL ESTER], which EC50 (KB) is on record?
Its EC50 is 4.3 µg/mL (≈ 16.4 µM).

Which EC50 (KB) does the source give for `C[C@@H]1CC(=O)[C@@]23[C@@H](C)C(C(=O)O)=C[C@]2(C)CC[C@@H]13` [SUBERGORGIC ACID] here?
Its EC50 is over 10 µg/mL.

And the EC50 (HeLa)?
The EC50 was over 10 µg/mL.

`C[C@@H]1C(CO)=C[C@@]2(C)CC[C@@H]3[C@@H](C)CC[C@@]132` [SUBERGORGIOL] was tested. Which EC50 (KB) did it give?
Its EC50 is over 10 µg/mL.

And the EC50 (HeLa)?
Its EC50 is over 10 µg/mL.

How did the EC50 (KB) turn out when `CC(=O)O[C@H]1C[C@H](C)[C@H]2CC[C@]3(C)C=C(C(=O)O)[C@@H](C)[C@]123` was run?
The EC50 was over 10 µg/mL.

And the EC50 (HeLa)?
The EC50 was over 10 µg/mL.

Which EC50 (KB) does the source give for `C[C@@H]1C(C(=O)O)=C[C@@]2(C)CC[C@@H]3[C@@H](C)C[C@H](O)[C@@]132` here?
The EC50 was over 10 µg/mL.

And the EC50 (HeLa)?
Its EC50 is over 10 µg/mL.

Reference: ChEMBL document CHEMBL1150117, “Two new subergane-based sesquiterpenes from a Taiwanese Gorgonian coral Subergorgia suberosa” (2002)
